Test [1] deals with Staphylococcus epidermidis. Kind of test: Antibacterial activity against Staphylococcus epidermidis ATCC 12228 by 2-fold serial dilution method. The class given is functional. The method, boiled down: (§1)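 MICs determined following Clinical and Laboratory Standards Institute recommendations, reported in μg/mL.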
Test [2] relates to Bacillus subtilis. Kind of test: Antibacterial activity against Bacillus subtilis TISTR 008 by 2-fold serial dilution method. In kind it is functional, Bacillus spizizenii. Summed up: as §1
For test [3], the system named is Staphylococcus aureus. Put plainly: Antibacterial activity against Staphylococcus aureus TISTR 1466 by 2-fold serial dilution method. In kind it is functional. Summed up: as §1
Test [4] deals with Pseudomonas aeruginosa. Put plainly: Antibacterial activity against Pseudomonas aeruginosa TISTR 292 by 2-fold serial dilution method. The class given is functional. Summed up: as §1
Test [5] concerns Salmonella typhimurium. Put plainly: Antibacterial activity against Salmonella typhimurium TISTR 781 by 2-fold serial dilution method. The class given is functional, Salmonella enterica subsp. enterica serovar Typhimurium. The method, boiled down:
as §1

Test [6] has as its system Staphylococcus epidermidis. Kind of test: Antibacterial activity against Staphylococcus epidermidis ATCC 12228 at >128 ug/ml by 2-fold serial dilution method. The class given is functional, organism-based. The method, boiled down:
as §1

In test [7] the test system is Staphylococcus aureus. Kind of test: Antibacterial activity against Staphylococcus aureus TISTR 1466 at >128 ug/ml by 2-fold serial dilution method. The class given is functional, organism-based. The method, boiled down: as §1
For test [8], the system named is Bacillus subtilis. Put plainly: Antibacterial activity against Bacillus subtilis TISTR 008 at >128 ug/ml by 2-fold serial dilution method. Particulars: Bacillus spizizenii. The class given is functional, organism-based. Summed up:
as §1

Our source for the MIC and Activity values is ChEMBL document CHEMBL4196148, “Antibacterial Prenylated Isoflavonoids from the Stems of Millettia extensa” (2018).

Usually MIC stands for the least concentration at which growth counts as inhibited. Higher therefore signals a need for much substance.

In brackets after ≈: the same amount, converted by molar mass. Activity calls are given as the source filed them. The rule behind the calls is not given here.

For `CC(C)=CCc1c2c(c(O)c3c(=O)c(-c4ccc(O)cc4O)coc13)C=CC(C)(C)O2`, the MIC in test [1] turned out to be 2 µg/mL (≈ 4.76 µM); in test [2], 2 µg/mL (≈ 4.76 µM); in test [3], 2 µg/mL (≈ 4.76 µM); in test [4], 128 µg/mL (≈ 304 µM); in test [5] (Salmonella enterica), 128 µg/mL (≈ 304 µM).

Turning to GENTAMICIN, the MIC in test [4] was 2 µg/mL; in test [5] (Salmonella enterica subsp. enterica serovar Typhimurium), 0.25 µg/mL.

As to `C=C(C)[C@@H]1Cc2c(cc(O)c3c2O[C@H]2COc4cc(OC)c(OC)cc4[C@H]2C3=O)O1`, the result in test [6], in test [7] and in test [8] was inactive. For the same molecule, the MIC in test [4] and in test [5] (Salmonella enterica) was 128 µg/mL (≈ 312 µM) in each case.

For `CN[C@H](CC(C)C)C(=O)N[C@H]1C(=O)N[C@@H](CC(N)=O)C(=O)N[C@H]2C(=O)N[C@H]3C(=O)N[C@H](C(=O)N[C@H](C(=O)O)c4cc(O)cc(O)c4-c4cc3ccc4O)[C@H](O)c3ccc(c(Cl)c3)Oc3cc2cc(c3O[C@@H]2O[C@H](CO)[C@@H](O)[C@H](O)[C@H]2O[C@H]2C[C@](C)(N)[C@H](O)[C@H](C)O2)Oc2ccc(cc2Cl)[C@H]1O` [VANCOMYCIN], the MIC in test [1], in test [2] and in test [3] was 0.25 µg/mL (≈ 0.173 µM) throughout.

In the case of `CC(C)=CCOc1ccc(-c2coc3cc4c(c(O)c3c2=O)C=CC(C)(C)O4)c(O)c1`, the outcome in test [6], in test [7] and in test [8] was inactive. Besides, the MIC in test [4] and in test [5] (Salmonella enterica) was 128 µg/mL (≈ 304 µM) each time.

`CC(C)=CCc1c2c(c3occ(-c4ccc(O)cc4O)c(=O)c3c1O)C=CC(C)(C)O2`: the minimum inhibitory concentration (MIC) in test [1] is 2 µg/mL (≈ 4.76 µM); in test [2], 2 µg/mL (≈ 4.76 µM); in test [3], 2 µg/mL (≈ 4.76 µM); in test [4], 128 µg/mL (≈ 304 µM); in test [5] (Salmonella enterica), 128 µg/mL (≈ 304 µM).

For `COc1cc(OC)c(-c2coc3cc4c(c(O)c3c2=O)C=CC(C)(C)O4)cc1OC`, the result in test [6], in test [7] and in test [8] was inactive. Also, the minimal inhibitory concentration (MIC) in test [4] and in test [5] (Salmonella enterica) was 128 µg/mL (≈ 312 µM) in each case.

Consider `CC(C)=CCc1c2c(c(O)c3c(=O)c(-c4ccc(O)c(O)c4)coc13)C=CC(C)(C)O2` [AURICULASIN], for which the MIC in test [1] was determined as 4 µg/mL (≈ 9.51 µM); in test [2], 8 µg/mL (≈ 19 µM); in test [3] it was 4 µg/mL (≈ 9.51 µM); in test [4], 128 µg/mL (≈ 304 µM); in test [5] (Salmonella enterica) it was 128 µg/mL (≈ 304 µM).

On to `CC(C)=CCOc1ccc(-c2coc3cc4c(c(O)c3c2=O)C=CC(C)(C)O4)cc1`, for which the outcome in test [6], in test [7] and in test [8] was inactive. The minimal inhibitory concentration (MIC) in test [4] and in test [5] (Salmonella enterica) was 128 µg/mL (≈ 316 µM) in each case.

As to `Oc1ccc2c(c1)OC[C@H]1c3cc4c(cc3O[C@@H]21)OCO4` [MAACKIAIN], the outcome in test [6], in test [7] and in test [8] was inactive. In addition, the MIC in test [4] and in test [5] (Salmonella enterica) was 128 µg/mL (≈ 450 µM) throughout.

For `CC(C)=CCC1=C(O)c2c(occ(-c3ccc(O)cc3O)c2=O)C(CC=C(C)C)(CC=C(C)C)C1=O`, the minimal inhibitory concentration (MIC) is 2 µg/mL (≈ 4.08 µM) in test [1]; 2 µg/mL (≈ 4.08 µM) in test [2]; 2 µg/mL (≈ 4.08 µM) in test [3]; 128 µg/mL (≈ 261 µM) in test [4]; 128 µg/mL (≈ 261 µM) in test [5] (Salmonella enterica).

As to `CC(C)=CCc1c2c(c(O)c3c(=O)c(-c4ccc(O)cc4)coc13)C=CC(C)(C)O2` [WARANGALONE], the MIC is 4 µg/mL (≈ 9.89 µM) in test [1]; 2 µg/mL (≈ 4.94 µM) in test [2]; 2 µg/mL (≈ 4.94 µM) in test [3]; 128 µg/mL (≈ 316 µM) in test [4]; 128 µg/mL (≈ 316 µM) in test [5] (Salmonella enterica).
